The results in this text go back to ChEMBL document CHEMBL3108700, “Designing anti-inflammatory drugs from parasitic worms: a synthetic small molecule analogue of the Acanthocheilonema viteae product ES-62 prevents development of collagen-induced arthritis” (J Med Chem, 2013).

The structures appear in SMILES notation. Active and inactive are the calls of the source.

The target of test [1] is T1, TLR2/TLR6 (Mus musculus) (UniProt Q9QUN7+Q9EPW9). Description: Inhibition of TLR2/6 in BALB/c mouse BMDM assessed as downregulation of BLP-stimulated IL-12p40 level at 5 ug/ml preincubated for 18 hrs followed by BLP challenge measured after 24 hrs by ELISA relative to control. Format: protein-complex assay. In outline:
(§1)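 BALB/c male bone marrow macrophages were differentiated 7 days with L929 supernatant (≥99% CD11b+/F4/80+). Cells were plated at 2 × 10^5/well in triplicate, rested overnight, and given compounds at 5 μg/mL for 18 h. They were then stimulated with 100 ng/mL S. minnesota LPS, 10 ng/mL Pam3CSK4 (BLP) or 0.01 μM CpG for 24 h. Supernatant IL-12p40 and IL-6 were measured by ELISA (sensitivity 16 pg/mL).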

Test [2] addresses T1, TLR2/TLR6 (Mus musculus). Put plainly: Inhibition of TLR2/6 in BALB/c mouse BMDM assessed as downregulation of BLP-stimulated IL-6 level at 5 ug/ml preincubated for 18 hrs followed by BLP challenge measured after 24 hrs by ELISA relative to control. Format: protein-complex assay. In outline:
as §1
A general note: An ELISA detects its analyte on a solid surface through an enzyme-linked reagent.

For test [3], the target named is T2, Toll-like receptor 9 (Mus musculus) (UniProt Q9EQU3).
T2 sequence (whole entry): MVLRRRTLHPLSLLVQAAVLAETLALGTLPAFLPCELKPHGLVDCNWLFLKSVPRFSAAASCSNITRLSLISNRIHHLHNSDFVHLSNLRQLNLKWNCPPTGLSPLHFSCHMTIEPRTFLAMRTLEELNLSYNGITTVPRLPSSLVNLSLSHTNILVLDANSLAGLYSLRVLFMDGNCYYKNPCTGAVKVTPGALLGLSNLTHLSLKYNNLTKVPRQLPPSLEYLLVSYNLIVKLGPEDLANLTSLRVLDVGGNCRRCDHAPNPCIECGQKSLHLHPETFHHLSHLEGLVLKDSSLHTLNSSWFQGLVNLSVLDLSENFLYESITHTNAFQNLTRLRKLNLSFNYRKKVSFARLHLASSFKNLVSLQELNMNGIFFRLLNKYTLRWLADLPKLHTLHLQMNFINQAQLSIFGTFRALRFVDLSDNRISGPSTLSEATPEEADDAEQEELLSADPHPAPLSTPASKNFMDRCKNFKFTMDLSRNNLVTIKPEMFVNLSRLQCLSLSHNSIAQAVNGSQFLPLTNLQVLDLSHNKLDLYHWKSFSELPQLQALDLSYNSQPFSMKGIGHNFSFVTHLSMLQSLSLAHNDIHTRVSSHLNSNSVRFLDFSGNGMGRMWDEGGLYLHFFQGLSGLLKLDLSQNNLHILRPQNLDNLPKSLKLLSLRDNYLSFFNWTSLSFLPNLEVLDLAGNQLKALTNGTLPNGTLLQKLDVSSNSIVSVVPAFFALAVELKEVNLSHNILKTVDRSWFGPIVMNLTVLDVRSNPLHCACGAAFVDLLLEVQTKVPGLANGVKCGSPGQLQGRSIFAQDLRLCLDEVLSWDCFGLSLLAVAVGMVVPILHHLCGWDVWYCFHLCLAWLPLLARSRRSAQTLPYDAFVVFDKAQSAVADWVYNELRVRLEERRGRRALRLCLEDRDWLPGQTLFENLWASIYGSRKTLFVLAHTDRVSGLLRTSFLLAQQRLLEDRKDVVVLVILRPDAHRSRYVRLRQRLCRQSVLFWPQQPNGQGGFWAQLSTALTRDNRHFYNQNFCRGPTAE
Description: Inhibition of TLR9 in BALB/c mouse BMDM assessed as downregulation of CpG-stimulated IL-6 level at 5 ug/ml preincubated for 18 hrs followed by CpG challenge measured after 24 hrs by ELISA relative to control. In short, it runs like this: as §1

The target in test [4] is T1, TLR2/TLR6 (Mus musculus). Description: Inhibition of TLR2/6-mediated NFkappaB p65 activation in BLP-stimulated BALB/c mouse BMDM at 5 ug/ml preincubated for 18 hrs followed by BLP challenge measured after 1 hr by TransAM ELISA. Format: protein-complex assay. In short, it runs like this:
(§2)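 Bone marrow macrophages (4 × 10^6/well) had their medium changed after 24 h, were pretreated with compounds at 5 μg/mL for 18 h, then stimulated for 1 h with 100 ng/mL LPS, 10 ng/mL BLP or 1 μM CpG. Activated NFκB p65 in nuclear extracts was measured by TransAM ELISA in duplicate.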

Test [5] deals with T2, Toll-like receptor 9 (Mus musculus). Description: Inhibition of TLR9-mediated NFkappaB p65 activation in CpG-stimulated BALB/c mouse BMDM at 5 ug/ml preincubated for 18 hrs followed by CpG challenge measured after 1 hr by TransAM ELISA. In short, it runs like this:
as §2

The target is the same in test [6]. Description: Inhibition of TLR9 in BALB/c mouse BMDM assessed as downregulation of CpG-stimulated IL-12p40 level at 5 ug/ml preincubated for 18 hrs followed by CpG challenge measured after 24 hrs by ELISA relative to control. In short, it runs like this:
as §1

In test [7] the target is T3, Toll-like receptor 4 (Mus musculus) (UniProt Q9QUK6).
T3 sequence (whole entry): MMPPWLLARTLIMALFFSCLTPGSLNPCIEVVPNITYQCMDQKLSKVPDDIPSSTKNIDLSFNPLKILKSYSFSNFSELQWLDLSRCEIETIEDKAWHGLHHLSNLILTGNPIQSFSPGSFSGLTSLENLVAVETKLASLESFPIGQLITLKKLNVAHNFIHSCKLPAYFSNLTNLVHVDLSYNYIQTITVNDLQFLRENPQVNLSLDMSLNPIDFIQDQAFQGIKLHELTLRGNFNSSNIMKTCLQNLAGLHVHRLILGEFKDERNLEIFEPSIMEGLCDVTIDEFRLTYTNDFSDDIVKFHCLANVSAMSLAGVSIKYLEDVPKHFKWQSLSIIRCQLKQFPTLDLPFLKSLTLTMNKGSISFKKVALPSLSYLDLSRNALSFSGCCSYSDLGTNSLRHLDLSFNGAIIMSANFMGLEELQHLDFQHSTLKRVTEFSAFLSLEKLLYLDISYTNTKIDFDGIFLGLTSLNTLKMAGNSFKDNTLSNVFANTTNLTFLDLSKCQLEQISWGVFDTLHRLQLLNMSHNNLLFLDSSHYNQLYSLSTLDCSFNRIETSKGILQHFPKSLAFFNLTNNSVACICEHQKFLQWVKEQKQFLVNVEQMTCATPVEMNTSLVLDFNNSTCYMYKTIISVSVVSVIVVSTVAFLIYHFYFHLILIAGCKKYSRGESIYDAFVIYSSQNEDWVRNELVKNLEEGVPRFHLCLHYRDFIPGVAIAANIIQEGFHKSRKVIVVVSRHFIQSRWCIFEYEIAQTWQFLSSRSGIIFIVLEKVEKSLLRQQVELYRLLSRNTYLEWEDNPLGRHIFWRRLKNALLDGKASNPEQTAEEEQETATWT
Put plainly: Inhibition of TLR4-mediated NFkappaB p65 activation in LPS-stimulated BALB/c mouse BMDM at 5 ug/ml preincubated for 18 hrs followed by LPS challenge measured after 1 hr by TransAM ELISA. In outline:
as §2

Test [8] deals with T3, Toll-like receptor 4 (Mus musculus). Put plainly: Inhibition of TLR4 in BALB/c mouse BMDM assessed as downregulation of LPS-stimulated IL-6 level at 5 ug/ml preincubated for 18 hrs followed by LPS challenge measured after 24 hrs by ELISA relative to control. In outline: as §1
Test [9] has the same target. Put plainly: Inhibition of TLR4 in BALB/c mouse BMDM assessed as downregulation of LPS-stimulated IL-12p40 level at 5 ug/ml preincubated for 18 hrs followed by LPS challenge measured after 24 hrs by ELISA relative to control. In outline:
as §1

Take `CN(C)CCS(=O)(=O)NCc1ccc([N+](=O)[O-])cc1`: the inhibition entry (on TLR2/TLR6 (Mus musculus) [1]; at TLR2/TLR6 (Mus musculus) [2]; in test [3]; in test [6]; in test [8]) was “Active” each time. For the same molecule, the inhibition entry (at TLR2/TLR6 (Mus musculus) [4]; in test [5]; in test [7]; in test [9]) was “inactive” throughout.

`O=S(=O)(Cc1ccc2ccccc2c1)NCCN1CCCC1`: the inhibition entry (at TLR2/TLR6 (Mus musculus) [1]; in test [3]; in [6]; in test [8]; in test [9]) was “inactive” throughout. In addition, the inhibition result at TLR2/TLR6 (Mus musculus) [2] is “Active”.

Take `CC[C@H](C)NCCS(=O)(=O)Cc1cccc(F)c1`: the inhibition entry (at TLR2/TLR6 (Mus musculus) [1]; at TLR2/TLR6 (Mus musculus) [2]; in test [3]; in test [6]; in [8]; in test [9]) was “inactive” throughout.

In the case of `COc1cccc(C(=O)NCCN2CCOCC2)c1`, the inhibition entry (on TLR2/TLR6 (Mus musculus) [1]; in [3]; in [9]) was “Active” in each case. Also, the inhibition result (on TLR2/TLR6 (Mus musculus) [2]; in test [6]; in test [8]) was “inactive” each time.

In the case of `Cc1ccc(CS(=O)(=O)NCCCN(C)C)cc1`, the inhibition result (on TLR2/TLR6 (Mus musculus) [1]; on TLR2/TLR6 (Mus musculus) [2]; in test [3]; in test [6]; in [8]; in test [9]) was “inactive” throughout.

`Cc1ccc(CNS(=O)(=O)CCN2CCCC2)cc1`: the inhibition entry (at TLR2/TLR6 (Mus musculus) [1]; at TLR2/TLR6 (Mus musculus) [2]; in test [3]; in [6]; in [8]; in test [9]) was “inactive” in each case.

For the molecule `Cc1ccc(CS(=O)(=O)CC[N+]2(C)CCCC2)cc1`, the inhibition entry (on TLR2/TLR6 (Mus musculus) [1]; in test [9]) was “Active” throughout. In addition, the inhibition result (at TLR2/TLR6 (Mus musculus) [2]; in [3]; in test [6]; in test [8]) was “inactive” in each case.
